Source: ChEMBL document CHEMBL5036342, “Indomethacin-based PROTACs as pan-coronavirus antiviral agents” (Eur J Med Chem, 2021)

Columns and labels:
Vero C1008 = assay: Cytotoxicity against African green monkey Vero E6 cells assessed as reduction of cell viability measured after 72 hrs by MTT assay; format: cell-based; conditions: chlorocebus sabaeus, vero c1008, 72 h
Method in brief: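 Uninfected Vero E6 cells were exposed to compound for 72 h and viability read by MTT. CC50 is the concentration reducing viability by 50%.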

SARS-CoV-2 [1] = assay: Antiviral activity against SARS-CoV-2/NL/2020 infected in African green monkey Vero E6 cells assessed as inhibition of plaque formation measured after 3 days by Plaque reduction assay; format: functional, organism-based; conditions: Severe acute respiratory syndrome coronavirus 2, NL/2020, Vero C1008, 72 h
[2] = Selectivity index, ratio of CC50 for cytotoxicity against African green monkey Vero E6 cells to EC50 for antiviral activity against SARS-COV2/NL/2020 infected in African green monkey Vero E6 cells; format: toxicity, cell-based, Vero C1008; conditions: read-out: Ratio CC50/EC50
SARS-CoV-2 [3] = assay: Antiviral activity against SARS-COV2/Padova/2020 infected in African green monkey Vero E6 cells assessed as inhibition of plaque formation measured after 3 days by Plaque reduction assay; format: functional, organism-based; conditions: Severe acute respiratory syndrome coronavirus 2, Padova/2020, Vero C1008, 72 h
[4] = Selectivity index, ratio of CC50 for cytotoxicity against African green monkey Vero E6 cells to EC50 for antiviral activity against SARS-COV2/Padova/2020 infected in African green monkey Vero E6 cells; format: toxicity, cell-based, Vero C1008; conditions: read-out: Ratio CC50/EC50
MRC5 = assay: Cytotoxicity against human MRC5 cells assessed as reduction in cell viability measured after 72 hrs by MTT assay; format: cell-based; conditions: mrc5, 72 h
Method in brief: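 MRC-5 cells were exposed to compound for 72 h and viability read by MTT. CC50 is the concentration reducing viability by 50%.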

Human coronavirus OC43 = assay: Antiviral activity against Human coronavirus OC43 infected in human MRC5 cells assessed as inhibition of plaque formation measured after 3 days by Plaque reduction assay; format: functional, cell-based; conditions: Betacoronavirus 1, MRC5, 72 h
Method in brief: (§1)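 MRC-5 cells were seeded at 6×10^4 per well and infected the next day with 80 PFU per well. After the inoculum was removed, the overlay held graded compound concentrations, 3% FBS and 0.6% methylcellulose. Monolayers were fixed and stained after 3 days, and plaques counted. EC50 is the concentration giving 50% plaque inhibition, with 95% profile-likelihood CI. n = 3 independent experiments in duplicate.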

Human coronavirus 229E = assay: Antiviral activity against Human coronavirus 229E infected in human MRC5 cells assessed as inhibition of plaque formation measured after 3 days by Plaque reduction assay; format: functional, organism-based; conditions: MRC5, 72 h; method in brief: as §1
[5] = Cytotoxicity against African green monkey Vero E6 cells infected with SARS-CoV-2 assessed as reduction of cell viability measured after 48 hrs by MTT assay; format: cell-based, Vero C1008; conditions: chlorocebus sabaeus
SARS-CoV = assay: Antiviral activity against SARS-CoV infected in African green monkey Vero E6 cells assessed as inhibition of viral replication; format: functional, organism-based; conditions: Severe acute respiratory syndrome-related coronavirus, Vero C1008
Canine coronavirus = assay: Antiviral activity against Canine coronavirus infected in dog A-72 cells assessed as inhibition of viral replication; format: functional, cell-based; conditions: Alphacoronavirus 1, A-72
SARS-CoV-2 [6] = assay: Antiviral activity against SARS-CoV-2 infected in African green monkey Vero E6 cells assessed as reduction in virus induced cytopathic effect measured after 4 days by MTT assay; format: functional, organism-based; conditions: Severe acute respiratory syndrome coronavirus 2, Vero C1008, 96 h

COc1ccc2c(c1)c(CC(=O)NCCCCC(=O)N[C@H](C(=O)N1C[C@H](O)C[C@H]1C(=O)N[C@@H](C)c1ccc(-c3scnc3C)cc1)C(C)(C)C)c(C)n2C(=O)c1ccc(Cl)cc1
CC50 (Vero C1008): > 200 µM | EC50 (SARS-CoV-2 [1]): > 50 µM | selectivity ratio [2]: > 4 | EC50 (SARS-CoV-2 [3]): > 50 µM | selectivity ratio [4]: > 4

COc1ccc2c(c1)c(CC(=O)NCCN1CCN(C(=O)CCC(=O)N[C@H](C(=O)N3C[C@H](O)C[C@H]3C(=O)N[C@@H](C)c3ccc(-c4scnc4C)cc3)C(C)(C)C)CC1)c(C)n2C(=O)c1ccc(Cl)cc1
CC50 (Vero C1008): > 250 µM | EC50 (SARS-CoV-2 [1]): 21.5 µM | selectivity ratio [2]: > 12 | EC50 (SARS-CoV-2 [3]): 29.8 µM | selectivity ratio [4]: > 8 | CC50 (MRC5): 238 µM | EC50 (Human coronavirus OC43): 2.5 µM | EC50 (Human coronavirus 229E): 3.2 µM

COc1ccc2c(c1)c(CC(=O)NCCOCCOCC(=O)N[C@H](C(=O)N1C[C@H](O)C[C@H]1C(=O)N[C@@H](C)c1ccc(-c3scnc3C)cc1)C(C)(C)C)c(C)n2C(=O)c1ccc(Cl)cc1
CC50 (Vero C1008): > 200 µM | EC50 (SARS-CoV-2 [1]): > 50 µM | selectivity ratio [2]: > 4 | EC50 (SARS-CoV-2 [3]): > 50 µM | selectivity ratio [4]: > 4

COc1ccc2c(c1)c(CC(=O)NCCCCCCC(=O)N[C@H](C(=O)N1C[C@H](O)C[C@H]1C(=O)N[C@@H](C)c1ccc(-c3scnc3C)cc1)C(C)(C)C)c(C)n2C(=O)c1ccc(Cl)cc1
CC50 (Vero C1008): > 200 µM | EC50 (SARS-CoV-2 [1]): 18.1 µM | selectivity ratio [2]: > 11 | EC50 (SARS-CoV-2 [3]): 25.4 µM | selectivity ratio [4]: > 8 | CC50 (MRC5): > 250 µM | EC50 (Human coronavirus OC43): 4.7 µM | EC50 (Human coronavirus 229E): 36.5 µM

COc1ccc2c(c1)c(CC(=O)O)c(C)n2C(=O)c1ccc(Cl)cc1 [INDOMETHACIN]
CC50 (Vero C1008): > 500 µM | EC50 (SARS-CoV-2 [1]): 94.9 µM | selectivity ratio [2]: > 5 | CC50 at 48 h [5]: > 100 µM | IC50 (SARS-CoV): 50 µM | IC50 (Canine coronavirus): 5 µM | LC50 (Canine coronavirus; read-out: LD50 (the source's name)): 550 µM | EC50 (SARS-CoV-2 [6]): > 400 µM

CCC(CC)COC(=O)[C@H](C)N[P@](=O)(OC[C@H]1O[C@@](C#N)(c2ccc3c(N)ncnn23)[C@H](O)[C@@H]1O)Oc1ccccc1 [REMDESIVIR]
CC50 (Vero C1008): 373 µM | EC50 (SARS-CoV-2 [1]): 0.15 µM | selectivity ratio [2]: 2490 | EC50 (SARS-CoV-2 [3]): 0.25 µM | selectivity ratio [4]: 1490
